According to ChEMBL document CHEMBL1781989, “Novel β-carboline-tripeptide conjugates attenuate mesenteric ischemia/reperfusion injury in the rat” (2011):
Calls of active or inactive are those of the source. Non-standard residues stand in square brackets, D forms with d. Residues, ends and D or L forms follow the SMILES beside them. Tpi = O=C(O)[C@@H]1Cc2c([nH]c3ccccc23)CN1

Tests used:
Mus musculus [1] = assay: Antiinflammatory activity in po dosed ICR mouse assessed as inhibition of xylene-induced ear edema administered 30 mins before xylene challenge measured after 2 hrs; type: functional, organism-based
Procedure, shortened: (§1)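 Male ICR mice (20 ± 2 g), randomised to test, vehicle (CMC) and aspirin (10 mg/kg oral) groups. Test agents given orally as CMC suspension. After 30 min, 0.03 mL xylene applied to both faces of the right ear, left ear as control. At 2 h mice were killed and 7 mm ear punches weighed. Edema is the right-minus-left weight, and inhibition is taken against vehicle.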

Mus musculus [2] = assay: Analgesic activity in ICR mouse assessed as increase in pain threshold at 0.15 mmol/kg, po after 90 mins by tail flick method (reference value: 7.53 +/- 11.54 %); type: functional
Mus musculus [3] = assay: Analgesic activity in ICR mouse assessed as increase in pain threshold at 0.05 mmol/kg, po after 60 mins by tail flick method (reference value: 7.45 +/- 8.03 %); type: functional
Mus musculus [4] = assay: Analgesic activity in ICR mouse assessed as increase in pain threshold at 0.05 mmol/kg, po after 120 mins by tail flick method (reference value: 8.09 +/- 13.28 %); type: functional
Mus musculus [5] = assay: Antiinflammatory activity in ICR mouse assessed as inhibition of xylene-induced ear edema at 0.15 mmol/kg, po administered 30 mins before xylene challenge measured after 2 hrs relative to control; type: functional; procedure, shortened: as §1
Mus musculus [6] = assay: Analgesic activity in ICR mouse assessed as increase in pain threshold at 0.10 mmol/kg, po after 90 mins by tail flick method (reference value: 7.53 +/- 11.54 %); type: functional
Mus musculus [7] = assay: Analgesic activity in ICR mouse assessed as increase in pain threshold at 0.05 mmol/kg, po after 90 mins by tail flick method (reference value: 7.53 +/- 11.54 %); type: functional
Mus musculus [8] = assay: Analgesic activity in ICR mouse assessed as increase in pain threshold at 0.10 mmol/kg, po after 120 mins by tail flick method (reference value: 8.09 +/- 13.28 %); type: functional
Mus musculus [9] = assay: Antiinflammatory activity in ICR mouse assessed as inhibition of xylene-induced ear edema at 0.05 mmol/kg, po administered 30 mins before xylene challenge measured after 2 hrs relative to control; type: functional; procedure, shortened: as §1
Mus musculus [10] = assay: Analgesic activity in ICR mouse assessed as increase in pain threshold at 0.15 mmol/kg, po after 30 mins by tail flick method (reference value: 5.03 +/- 10.26 %); type: functional
Mus musculus [11] = assay: Analgesic activity in ICR mouse assessed as increase in pain threshold at 0.15 mmol/kg, po after 180 mins by tail flick method (reference value: 8.75 +/- 9.73 %); type: functional
Mus musculus [12] = assay: Analgesic activity in ICR mouse assessed as increase in pain threshold at 0.15 mmol/kg, po after 150 mins by tail flick method (reference value: 9.02 +/- 12.19 %); type: functional
Mus musculus [13] = assay: Analgesic activity in ICR mouse assessed as increase in pain threshold at 0.15 mmol/kg, po after 120 mins by tail flick method (reference value: 8.09 +/- 13.28 %); type: functional
Mus musculus [14] = assay: Antiinflammatory activity in ICR mouse assessed as inhibition of xylene-induced ear edema at 0.10 mmol/kg, po administered 30 mins before xylene challenge measured after 2 hrs relative to control; type: functional; procedure, shortened: as §1
Mus musculus [15] = assay: Analgesic activity in ICR mouse assessed as increase in pain threshold at 0.15 mmol/kg, po after 60 mins by tail flick method (reference value: 7.45 +/- 8.03 %); type: functional
Mus musculus [16] = assay: Analgesic activity in ICR mouse assessed as increase in pain threshold at 0.10 mmol/kg, po after 60 mins by tail flick method (reference value: 7.45 +/- 8.03 %); type: functional
Mus musculus [17] = assay: Analgesic activity in ICR mouse assessed as increase in pain threshold at 0.05 mmol/kg, po after 180 mins by tail flick method (reference value: 8.75 +/- 9.73 %); type: functional
Mus musculus [18] = assay: Analgesic activity in ICR mouse assessed as increase in pain threshold at 0.10 mmol/kg, po after 30 mins by tail flick method (reference value: 5.03 +/- 10.26 %); type: functional
Mus musculus [19] = assay: Analgesic activity in ICR mouse assessed as increase in pain threshold at 0.05 mmol/kg, po after 30 mins by tail flick method (reference value: 5.03 +/- 10.26 %); type: functional
Mus musculus [20] = assay: Analgesic activity in ICR mouse assessed as increase in pain threshold at 0.05 mmol/kg, po after 150 mins by tail flick method (reference value: 9.02 +/- 12.19 %); type: functional
Mus musculus [21] = assay: Analgesic activity in ICR mouse assessed as increase in pain threshold at 0.10 mmol/kg, po after 180 mins by tail flick method (reference value: 8.75 +/- 9.73 %); type: functional
Mus musculus [22] = assay: Analgesic activity in ICR mouse assessed as increase in pain threshold at 0.10 mmol/kg, po after 150 mins by tail flick method (reference value: 9.02 +/- 12.19 %); type: functional
Rattus norvegicus [23] = assay: Antioxidant activity in mesenteric ischemia/reperfusion injury Wistar rat model ileum assessed as decrease of malondialdehyde levels at 20 mg/kg, ip administered 15 mins before and 1 hr after initiation of reperfusion by Beuge's method; type: functional, organism-based; parameters: dose 20 mg/kg
Procedure, shortened: (§2)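 Dosing 20 mg/kg ip 15 min before and 1 h after reperfusion onset. Intestinal MDA measured by the Beuge and Aust method as nmol/g tissue, and GSH by the Beutler method as µmol/g tissue.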

Rattus norvegicus [24] = assay: Antiinflammatory activity in mesenteric ischemia/reperfusion injury Wistar rat model assessed as reduction of focal denudation of epithelium villi at 20 mg/kg, ip administered 15 mins before and 1 hr after initiation of reperfusion by hematoxylin-eosin staining; type: functional, organism-based; parameters: dose 20 mg/kg
Procedure, shortened: (§3)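 Male Wistar rats (250–300 g) under pentobarbital (80 mg/kg ip) at 37 °C. Drug 20 mg/kg ip 15 min before reperfusion and 1 h into reperfusion, saline to other groups. Terminal ileum (10 mm) snap-frozen, cut at 4–5 µm by cryostat, stained with H&E, and viewed by light microscopy.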

Rattus norvegicus [25] = assay: Antioxidant activity in mesenteric ischemia/reperfusion injury Wistar rat model ileum assessed as restoration of glutathione levels at 20 mg/kg, ip administered 15 mins before and 1 hr after initiation of reperfusion by Beutler's method; type: functional, organism-based; parameters: dose 20 mg/kg; procedure, shortened: as §2
Rattus norvegicus [26] = assay: Antiinflammatory activity in mesenteric ischemia/reperfusion injury Wistar rat model ileum assessed as reduction of mucosal damage at 20 mg/kg, ip administered 15 mins before and 1 hr after initiation of reperfusion by hematoxylin-eosin staining; type: functional, organism-based; parameters: dose 20 mg/kg; procedure, shortened: as §3
Rattus norvegicus [27] = assay: Antioxidant activity in mesenteric ischemia/reperfusion injury Wistar rat model assessed as decrease of myeloperoxidase activity in intestinal tissue at 20 mg/kg, ip administered 15 mins before and 1 hr after initiation of reperfusion; type: functional, organism-based; parameters: dose 20 mg/kg
Mus musculus [28] = assay: Analgesic activity in ICR mouse assessed as increase in pain threshold at 0.15 mmol/kg, ip after 150 mins by tail flick method (reference value: 9.02 +/- 12.19 %); type: functional
Mus musculus [29] = assay: Analgesic activity in ICR mouse assessed as increase in pain threshold at 0.15 mmol/kg, ip after 30 mins by tail flick method (reference value: 5.03 +/- 10.26 %); type: functional
Mus musculus [30] = assay: Analgesic activity in ICR mouse assessed as increase in pain threshold at 0.15 mmol/kg, ip after 180 mins by tail flick method (reference value: 8.75 +/- 9.73 %); type: functional
Mus musculus [31] = assay: Analgesic activity in ICR mouse assessed as increase in pain threshold at 0.15 mmol/kg, ip after 60 mins by tail flick method (reference value: 7.45 +/- 8.03 %); type: functional
Mus musculus [32] = assay: Analgesic activity in ICR mouse assessed as increase in pain threshold at 0.15 mmol/kg, ip after 120 mins by tail flick method (reference value: 8.09 +/- 13.28 %); type: functional
Mus musculus [33] = assay: Analgesic activity in ICR mouse assessed as increase in pain threshold at 0.15 mmol/kg, ip after 90 mins by tail flick method (reference value: 7.53 +/- 11.54 %); type: functional

Structure (SMILES)	inhibition (Mus musculus [1])	Activity (Mus musculus [2]) [%]	Activity (Mus musculus [3]) [%]	Activity (Mus musculus [4]) [%]	inhibition in vivo at 150 µmol/kg (Mus musculus [5]) [%]	Activity (Mus musculus [6]) [%]	Activity (Mus musculus [7]) [%]	Activity (Mus musculus [8]) [%]	inhibition in vivo at 50 µmol/kg (Mus musculus [9]) [%]	Activity (Mus musculus [10]) [%]	Activity (Mus musculus [11]) [%]	Activity (Mus musculus [12]) [%]	Activity (Mus musculus [13]) [%]	inhibition in vivo at 100 µmol/kg (Mus musculus [14]) [%]	Activity (Mus musculus [15]) [%]	Activity (Mus musculus [16]) [%]	Activity (Mus musculus [17]) [%]	Activity (Mus musculus [18]) [%]	Activity (Mus musculus [19]) [%]	Activity (Mus musculus [20]) [%]	other results
NCCCC[C@H](NC(=O)[C@@H]1Cc2c([nH]c3ccccc23)CN1)C(=O)N[C@@H](Cc1ccccc1)C(=O)N[C@@H](Cc1c[nH]c2ccccc12)C(=O)O (H-[Tpi]KFW-OH)	Dose-dependent effect	54.39	26.54	18.99	55.2	38.33	23.58	23.08	28.3	44.27	25.69	29.04	41.28	45.4	52.22	34.48	9.06	32.32	11.55	15.43	Activity (Mus musculus [21]): 14.38%; Activity (Mus musculus [22]): 21.39%
CC(C)C[C@H](NC(=O)[C@@H]1Cc2c([nH]c3ccccc23)CN1)C(=O)N[C@@H](Cc1ccccc1)C(=O)N[C@@H](Cc1c[nH]c2ccccc12)C(=O)O (H-[Tpi]LFW-OH)	Dose-dependent effect	44.67	23.45	17.97	60.7	32.73	20.65	25.45	38.7	48.25	18.86	25.46	34.55	49.6	59.37	37.65	7.46	35.41	29.22	8.23	Activity (Rattus norvegicus [23]): Active; Activity (Rattus norvegicus [24]): Active; Activity (Rattus norvegicus [25]): Active; Activity (Rattus norvegicus [26]): Active; Activity (Rattus norvegicus [27]): Active; Activity (Mus musculus [21]): 13.42%; Activity (Mus musculus [22]): 22.13%
N=C(N)NCCC[C@H](NC(=O)[C@@H]1Cc2c([nH]c3ccccc23)CN1)C(=O)N[C@@H](Cc1ccccc1)C(=O)N[C@@H](Cc1c[nH]c2ccccc12)C(=O)O (H-[Tpi]RFW-OH)	Dose-dependent effect	46.08			57				11.3	38.16	21.55	29.38	37.12	26.5	35.13						
O=C(O)[C@H](Cc1c[nH]c2ccccc12)NC(=O)[C@H](Cc1ccccc1)NC(=O)[C@H](Cc1ccc(O)cc1)NC(=O)[C@@H]1Cc2c([nH]c3ccccc23)CN1 (H-[Tpi]YFW-OH)	Dose-dependent effect	43.23			50.9				16.2	35.75	20.94	28.87	30.25	32.9	41.18						
CN1CC[C@]23c4c5ccc(O)c4O[C@H]2[C@@H](O)C=C[C@H]3[C@H]1C5 [MORPHINE]																					Activity (Mus musculus [28]): 64.55%; Activity (Mus musculus [29]): 142.2%; Activity (Mus musculus [30]): 57.43%; Activity (Mus musculus [31]): 175.78%; Activity (Mus musculus [32]): 98.78%; Activity (Mus musculus [33]): 139.03%
